In ChEMBL document CHEMBL4364290, “Light-controlled inhibition of BRAFV600E kinase” (Eur J Med Chem, 2019):
Calls of active or inactive are those of the source. The rule behind the calls is not given here.

Experiments:
[1] = Half life of the compound in DMSO-d6 at 2 mg/ml measured at room temperature under 365 nm light irradiation using trans-isomer form of compound by 1H-19F NMR spectroscopic analysis
Method in brief: (§1)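 Cis isomer generated by 365 nm irradiation to PSS; half-life of thermal cis-to-trans relaxation followed at room temperature in DMSO, in BRAF assay buffer, or in 1:1 BRAF assay buffer/acetonitrile where solubility required.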

[2] = Drug isomerization in DMSO-d6 irradiated at 365 nm assessed as rate of thermal relaxation measured as cis isomer level at PSS at 2 mg/ml measured after 18 hrs storage in dark at room temperature by 1H-NMR spectroscopic analysis
[3] = Half life of the compound in pH 7.5 tris HCl buffer/acetonitrile at 2 mg/ml measured at room temperature under 365 nm light irradiation using trans-isomer form of compound by 1H-19F NMR spectroscopic analysis; method in brief: as §1
[4] = target: T1, Serine/threonine-protein kinase B-raf (Homo sapiens, UniProt P15056, V600E); test: Inhibition of human recombinant N-terminal GST/His6-tagged BRAF V600E mutant (Q417 to H766 residues) expressed in Sf9 insect cells using MEK1 as substrate measured after 1 hr using light irradiated compound at 365 nm for 45 mins by Western blot analysis
[5] = Drug re-isomerization in DMSO-d6 assessed as cis isomer level at PSS at 2 mg/ml measured after 20 hrs under dark condition at room temperature using irradiated compound by 1H-NMR spectroscopic analysis
[6] = Half life of the compound in pH 7.5 tris HCl buffer at 2 mg/ml measured at room temperature under 365 nm light irradiation using trans-isomer form of compound by 1H-19F NMR spectroscopic analysis; method in brief: as §1
[7] = Drug isomerization in DMSO-d6 irradiated at 365 nm assessed as cis isomer level at PSS at 2 mg/ml measured after 135 mins under room temperature by 1H and 19F-NMR spectroscopic analysis
[8] = Absorption property of the compound in pH 7.5 tris HCl buffer assessed as maximum absorption wavelength; format: physicochemical
Method in brief: (§2)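 λmax of the trans isomer recorded in DMSO and in BRAF assay buffer.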

[9] = Drug isomerization in DMSO-d6 irradiated at 365 nm assessed as cis isomer level at PSS at 2 mg/ml measured after 75 mins under room temperature by 1H and 19F-NMR spectroscopic analysis
[10] = Stability of the compound in DMSO-D6 at 2 mg/ml by 1H-19F NMR analysis; format: physicochemical; conditions: read-out: Stability
[11] = Drug isomerization in DMSO-d6 assessed as cis isomer level at PSS at 2 mg/ml irradiated at 365 nm light measured immediately by 1H-NMR spectroscopic analysis
[12] = Absorption property of the compound in DMSO assessed as maximum absorption wavelength; format: physicochemical; method in brief: as §2
[13] = target: T1, Serine/threonine-protein kinase B-raf; test: Inhibition of human recombinant N-terminal GST/His6-tagged BRAF V600E mutant (Q417 to H766 residues) expressed in Sf9 insect cells using MEK1 as substrate measured after 1 hr using preheated compound at 60 degC for 30 mins by Western blot analysis
[14] = Drug isomerization in DMSO-d6 irradiated at 365 nm assessed as cis isomer level at PSS at 2 mg/ml measured after 120 mins under room temperature by 1H and 19F-NMR spectroscopic analysis
[15] = Drug isomerization in DMSO-d6 irradiated at 365 nm assessed as cis isomer level at PSS at 2 mg/ml measured after 90 mins under room temperature by 1H and 19F-NMR spectroscopic analysis
[16] = Drug isomerization in DMSO-d6 irradiated at 365 nm assessed as cis isomer level at PSS at 2 mg/ml measured after 100 mins under room temperature by 1H and 19F-NMR spectroscopic analysis
[17] = Drug isomerization in DMSO-d6 irradiated at 365 nm assessed as cis isomer level at PSS at 2 mg/ml measured after 70 mins under room temperature by 1H and 19F-NMR spectroscopic analysis
[18] = Drug isomerization in bovine plasma at 10 uM measured after 20 hrs at 37 degC by LCMS analysis; format: ADME, cell-free, Bos taurus; conditions: cattle
[19] = system: Serine/threonine-protein kinase B-raf (Homo sapiens), P15056 [V600E]; test: Inhibition of BRAF V600E mutant in human SK-MEL-28 using peptide as substrate using irradiated compound at 365 nm light for 45 mins by STK-Pamchip array-based method; format: cell-based
Method in brief: (§3)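 SK-Mel-28 cell lysates treated with DMSO control or inhibitor, either dark (thermally adapted) or irradiated with 365 nm light; kinase activity profiled on PamGene STK peptide chips.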

[20] = Thermal re-isomerization in bovine plasma assessed as trans-isomer formation at 10 uM measured after 1 hr at 37 degC using pre-irradiated compound at 365 nm light for 1 hr by LCMS analysis; format: ADME, cell-free, Bos taurus; conditions: cattle
[21] = Drug isomerization in DMSO-d6 irradiated at 365 nm assessed as rate of thermal relaxation measured as cis isomer level at PSS at 2 mg/ml measured after 70 hrs storage in dark at room temperature by 1H-NMR spectroscopic analysis
[22] = system: A-375; test: Cytotoxicity against human A375 cells harboring BRAF V600E mutant assessed as reduction in cell viability at 10 uM incubated for 24 hrs by MTS assay; format: functional, cell-based
Method in brief: (§4)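 A375 melanoma cells (BRAF V600E) exposed 24 h to 10 µM compound, thermally adapted or 365 nm-irradiated, versus DMSO control; viability by MTS assay.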

[23] = Drug isomerization in DMSO-d6 irradiated at 365 nm assessed as rate of thermal relaxation measured as cis isomer level at PSS at 2 mg/ml measured after 2.5 hrs storage in dark at room temperature by 1H-NMR spectroscopic analysis
[24] = Drug isomerization in DMSO-d6 irradiated at 365 nm assessed as cis isomer level at PSS at 2 mg/ml measured after 60 mins under room temperature by 1H and 19F-NMR spectroscopic analysis
[25] = system: Serine/threonine-protein kinase B-raf (Homo sapiens), P15056 [V600E]; test: Inhibition of BRAF V600E mutant in human SK-MEL-28 using peptide as substrate using preheated compound at 60 degC for 30 mins measured under dark condition by STK-Pamchip array-based method; format: cell-based; method in brief: as §3
[26] = Stability in bovine plasma irradiated with white light at 10 uM by LCMS analysis; format: ADME, cell-free, Bos taurus; conditions: cattle
[27] = system: A-375; test: Dark toxicity against human A375 cells harboring BRAF V600E mutant assessed as reduction in cell viability at 10 uM incubated for 24 hrs using preheated compound at 60 degC for 60 mins by MTS assay; format: cell-based; conditions: a-375, 24 h, in the assay text read “30 mins” for “60 mins”; method in brief: as §4
[28] = Drug isomerization in bovine plasma assessed as cis-isomer formation at 10 uM irradiated with 365 nm light by LCMS analysis; format: ADME, cell-free, Bos taurus; conditions: cattle
[29] = Drug isomerization in DMSO-d6 irradiated at 365 nm assessed as cis isomer level at PSS at 2 mg/ml measured after 45 mins under room temperature by 1H and 19F-NMR spectroscopic analysis
[30] = Stability of thermally adapted compound in bovine plasma at 10 uM after 1 hr at 37 degC by LCMS analysis; format: ADME, cell-free, Bos taurus; conditions: cattle
[31] = system: Serine/threonine-protein kinase B-raf (Homo sapiens), P15056 [V600E]; test: Reversible inhibition of human recombinant N-terminal GST/His6-tagged BRAF V600E mutant (Q417 to H766 residues) expressed in Sf9 insect cells using MEK1 as substrate at 1 uM pre-irradiated with 365 nm light for 45 mins followed by thermal activation at 60 degC for 30 mins and subsequent light irradiation at 365 nm for 45 mins by Western blot analysis
[32] = target: T1, Serine/threonine-protein kinase B-raf; test: Inhibition of human recombinant BRAF V600E mutant using MEK1 as substrate measured after 1 hr by Western blot analysis
[33] = system: Serine/threonine-protein kinase B-raf (Homo sapiens), P15056 [V600E]; test: Inhibition of BRAF V600E mutant in human SK-MEL-28 cells using peptide substrate by STK-Pamchip array-based method; format: cell-based; method in brief: as §3
[34] = Drug isomerization in DMSO-d6 irradiated at 365 nm assessed as cis isomer level at PSS at 2 mg/ml measured after 30 mins under room temperature by 1H and 19F-NMR spectroscopic analysis
[35] = Drug isomerization in DMSO-d6 irradiated at 365 nm assessed as cis isomer level at PSS at 2 mg/ml measured after 40 mins under room temperature by 1H and 19F-NMR spectroscopic analysis

T1 sequence (P15056 2-766 V600E limits assumed): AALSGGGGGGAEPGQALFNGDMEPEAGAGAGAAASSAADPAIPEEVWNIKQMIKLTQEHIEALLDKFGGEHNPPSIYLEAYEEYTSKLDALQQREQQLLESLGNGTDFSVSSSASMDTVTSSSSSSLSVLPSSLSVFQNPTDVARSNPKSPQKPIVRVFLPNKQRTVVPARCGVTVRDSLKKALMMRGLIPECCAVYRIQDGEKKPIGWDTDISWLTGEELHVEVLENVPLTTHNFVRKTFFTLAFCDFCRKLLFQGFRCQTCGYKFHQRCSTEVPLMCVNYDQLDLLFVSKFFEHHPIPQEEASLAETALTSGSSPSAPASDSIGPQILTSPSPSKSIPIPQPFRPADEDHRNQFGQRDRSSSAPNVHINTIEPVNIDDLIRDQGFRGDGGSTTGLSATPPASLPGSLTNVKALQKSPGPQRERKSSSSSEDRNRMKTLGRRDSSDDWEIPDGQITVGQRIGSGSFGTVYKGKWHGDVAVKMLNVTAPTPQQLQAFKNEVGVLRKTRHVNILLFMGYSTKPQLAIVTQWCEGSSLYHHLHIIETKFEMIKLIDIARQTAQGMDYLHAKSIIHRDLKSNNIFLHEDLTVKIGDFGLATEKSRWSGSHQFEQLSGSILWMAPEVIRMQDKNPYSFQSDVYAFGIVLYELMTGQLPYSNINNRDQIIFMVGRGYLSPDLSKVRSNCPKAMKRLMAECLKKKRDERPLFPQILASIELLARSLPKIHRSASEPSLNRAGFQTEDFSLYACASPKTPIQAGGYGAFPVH
Serine/threonine-protein kinase B-raf (Homo sapiens), P15056 [V600E], sequence (P15056 whole entry V600E, the tested form may be a part): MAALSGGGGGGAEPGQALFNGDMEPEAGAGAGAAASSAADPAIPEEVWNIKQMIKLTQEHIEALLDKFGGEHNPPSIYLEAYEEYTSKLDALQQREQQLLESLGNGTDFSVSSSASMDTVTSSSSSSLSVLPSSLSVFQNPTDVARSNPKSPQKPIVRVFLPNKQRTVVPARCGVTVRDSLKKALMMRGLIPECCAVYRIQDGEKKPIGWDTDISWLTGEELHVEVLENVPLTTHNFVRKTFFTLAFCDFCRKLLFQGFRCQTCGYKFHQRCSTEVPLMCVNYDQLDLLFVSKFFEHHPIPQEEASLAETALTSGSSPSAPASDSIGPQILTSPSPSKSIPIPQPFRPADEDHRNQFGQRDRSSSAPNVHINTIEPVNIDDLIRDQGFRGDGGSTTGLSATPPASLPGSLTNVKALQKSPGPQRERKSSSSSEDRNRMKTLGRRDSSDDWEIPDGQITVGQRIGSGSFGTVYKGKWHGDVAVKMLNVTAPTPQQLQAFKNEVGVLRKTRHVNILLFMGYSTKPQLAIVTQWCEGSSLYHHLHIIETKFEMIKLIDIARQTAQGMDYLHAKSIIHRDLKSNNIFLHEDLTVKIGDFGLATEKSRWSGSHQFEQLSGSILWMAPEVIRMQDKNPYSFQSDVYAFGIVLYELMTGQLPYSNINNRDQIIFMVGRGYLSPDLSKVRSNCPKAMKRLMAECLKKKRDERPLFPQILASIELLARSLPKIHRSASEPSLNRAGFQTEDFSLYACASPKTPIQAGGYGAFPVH

SMILES | IC50 [4] | Activity [8] | remaining at 2 mg/ml [10] | Activity [12] | IC50 [13] | T1/2 [1] | T1/2 [3] | Drug metabolism [5] | Drug metabolism [11] | also measured
COc1ccccc1/N=N\c1ccc(F)c(C(=O)Nc2cnc3[nH]nc(OC)c3c2)c1F | 360 nM | – | – | – | – | > 24 h | > 24 h | – | – | Drug metabolism [2]: 79%
COc1ccc(/N=N\c2cccc(C(=O)Nc3cnc4[nH]nc(OC)c4c3)c2)cc1 | 450 nM | – | – | – | – | > 10 h | – | 34% | – | T1/2 [6]: > 10 h
COc1n[nH]c2ncc(NC(=O)c3c(F)ccc(/N=N/c4ccccc4C)c3F)cc12 | – | 334 nm | > 95% | 335 nm | 1700 nM | – | – | – | 77% | Drug metabolism [7]: 77%; Drug metabolism [9]: 60%
COc1n[nH]c2ncc(NC(=O)c3c(F)ccc(/N=N\c4ccccc4)c3F)cc12 | 157 nM | – | – | – | – | > 10 h | – | 36% | – | Drug metabolism [18]: Metabolite_Detected; inhibition [19]: inactive; Drug metabolism [20]: Metabolite_Detected; T1/2 [6]: 5.4 h
COc1n[nH]c2ncc(NC(=O)c3c(F)ccc(/N=N\c4ccccc4C)c3F)cc12 | 540 nM | – | – | – | – | > 70 h | > 24 h | – | – | Drug metabolism [21]: 62%
CCCS(=O)(=O)Nc1ccc(F)c(C(=O)c2c[nH]c3ncc(-c4ccc(Cl)cc4)cc23)c1F | – | – | – | – | – | – | – | – | – | Activity [22]: Active
COc1n[nH]c2ncc(NC(=O)c3c(F)ccc(/N=N\c4ccccc4F)c3F)cc12 | 660 nM | – | – | – | – | > 20 h | 5 h | 51% | – | Drug metabolism [23]: 50%
COc1ccc(/N=N/c2cccc(C(=O)Nc3cnc4[nH]nc(OC)c4c3)c2)cc1 | – | 345 nm | > 95% | 352 nm | 100 nM | – | – | – | 73% | Drug metabolism [24]: 92%; Drug metabolism [15]: 94%
COc1ccccc1/N=N/c1ccc(F)c(C(=O)Nc2cnc3[nH]nc(OC)c3c2)c1F | – | 327 nm | > 95% | 334 nm | 300 nM | – | – | – | 88% | Drug metabolism [24]: 88%; Drug metabolism [15]: 88%
COc1n[nH]c2ncc(NC(=O)c3c(F)ccc(NS(=O)(=O)c4ccccc4)c3F)cc12 | – | – | – | – | – | – | – | – | – | IC50 [32]: 22 nM; inhibition [33]: Active; Activity [22]: Active
COc1n[nH]c2ncc(NC(=O)c3c(F)ccc(/N=N/c4ccccc4F)c3F)cc12 | – | 331 nm | > 95% | 336 nm | 320 nM | – | – | – | 71% | Drug metabolism [35]: 68%; Drug metabolism [17]: 71%

Further lines, with some results ahead:

IC50 [4] | Activity [8] | remaining at 2 mg/ml [10] | Activity [12] | IC50 [13] | SMILES | T1/2 [1] | T1/2 [3] | Drug metabolism [5] | Drug metabolism [11] | also measured
– | 338 nm | > 95% | 335 nm | 2600 nM | COc1n[nH]c2ncc(NC(=O)c3c(F)ccc(/N=N/c4ccc(F)cc4)c3F)cc12 | – | – | – | 62% | Drug metabolism [14]: 62%; Drug metabolism [15]: 58%
– | 338 nm | > 95% | 340 nm | 32 nM | COc1n[nH]c2ncc(NC(=O)c3c(F)ccc(/N=N/c4ccc(C)cc4)c3F)cc12 | – | – | – | 84% | Drug metabolism [16]: 84%; Drug metabolism [17]: 80%
9 nM | – | – | – | – | COc1n[nH]c2ncc(NC(=O)c3c(F)ccc(/N=N\c4ccc(C)cc4)c3F)cc12 | > 20 h | > 24 h | 73% | – | –
470 nM | – | – | – | – | COc1ccc(/N=N\c2ccc(F)c(C(=O)Nc3cnc4[nH]nc(OC)c4c3)c2F)cc1 | > 10 h | > 24 h | 79% | – | –
8100 nM | – | – | – | – | COc1n[nH]c2ncc(NC(=O)c3c(F)ccc(/N=N\c4ccc(F)cc4)c3F)cc12 | > 20 h | > 24 h | 60% | – | –
– | 328 nm | > 95% | 332 nm | 1680 nM | COc1n[nH]c2ncc(NC(=O)c3c(F)ccc(/N=N/c4ccccc4)c3F)cc12 | – | – | – | 37% | inhibition [25]: Active; Stability [26]: Unstable; Drug metabolism [18]: Metabolite_Detected; Activity [27]: Non-Toxic; Drug metabolism [15]: 55%; Stability [28]: Unstable; Drug metabolism [29]: 46%; Stability [30]: Unstable; inhibition [31]: Active
– | 341 nm | > 95% | 357 nm | 92 nM | COc1ccc(/N=N/c2ccc(F)c(C(=O)Nc3cnc4[nH]nc(OC)c4c3)c2F)cc1 | – | – | – | 96% | Drug metabolism [24]: 83%; Drug metabolism [15]: 92%; Drug metabolism [34]: 60%
